The target of one assay is KIX H602C (Mus musculus, UniProt P45481, H602C). Briefly: LC-MS analysis of labelling of KIX H602C by disulphide fragments. It is filed as binding. The procedure, abridged:
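Tethering reactions of KIX H602C with ten hit disulphide fragments from the FP screen were run at increasing β-ME stringency to compare relative affinities. Mass spectrometry gave the percent of protein carrying each fragment through the disulphide.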

Assay [1] deals with KIX N627C / fluorescently-labeled MLL peptide (Mus musculus, UniProt P45481, N627C). The note with it: fragment covalently associated with KIX N627C; cited from earlier work.
Another assay has as its target KIX N627C mutant (Mus musculus, UniProt P45481, N627C). Briefly: LC-MS Tethering: labelling of KIX N627C by disulphide fragment. Conditions: 5 mM BME, 250 μM fragment. In kind it is binding.

Sequence of KIX H602C (P45481 586-665 H602C limits assumed): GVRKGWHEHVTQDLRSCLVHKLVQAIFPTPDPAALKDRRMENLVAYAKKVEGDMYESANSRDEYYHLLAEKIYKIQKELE
Sequence of KIX N627C / fluorescently-labeled MLL peptide (P45481 586-665 N627C limits assumed): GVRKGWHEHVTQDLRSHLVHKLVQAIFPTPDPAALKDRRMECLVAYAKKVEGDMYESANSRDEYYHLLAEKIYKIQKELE
Sequence of KIX N627C mutant (P45481 586-665 N627C limits assumed): as above

Take `CC(=O)Nc1ccc(Cl)c(NC(=O)NCCSSCCN(C)C)c1` [3D4]: the “percent labelling of KIX” value at KIX H602C (5 mM β-ME, KIX H602C, MS) is ~ 70%. Besides, the “DR50 (concentration at which 50% of the KIX H602C mutant is bound by the fragment)” value on KIX H602C (LC-MS dose-response, result in words) is reported as “lower with the fragment 3D4 than 6D11”.
As to `CN(C)CCSSCCC(=O)N1CCC(O)(c2ccc(Cl)c(C(F)(F)F)c2)CC1` [1A10], the “inhibition of MLL binding” value in assay [1] is reported as “effective inhibitors of MLL binding”. Also, on KIX N627C mutant, the “percent of KIX N627C mutant labelled” value amounted to 82%.
As to `COc1ccc2cc([C@H](C)C(=O)NCCSSCCN)ccc2c1` [1C11], the “inhibition of MLL binding” value in assay [1] is listed as “effective inhibitors of MLL binding”.

The record behind these values is PMC4005387 (MedChemComm, 2014).
